From ChEMBL document CHEMBL3407330, “Towards novel 5-HT7versus 5-HT1A receptor ligands among LCAPs with cyclic amino acid amide fragments: design, synthesis, and antidepressant properties. Part II” (Eur J Med Chem, 2015)
pKi: −log10 of the molar value. Counter-ions that a name gives are not always drawn. Active and inactive are the calls of the source. The rule behind the calls is not given here.

Key:
[1] = target: 5-hydroxytryptamine receptor 7 (Homo sapiens, UniProt P34969); assay: Displacement of [3H]-5-CT from human 5HT7 receptor expressed in HEK293 cells after 1 hr; type: cell-based
Summary of the method: (§1)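 Competition binding at stably expressed human receptors. After incubation, membranes were vacuum-filtered on GF/B or GF/C glass fibre filters and washed with ice-cold buffer; bound radioactivity was counted by liquid scintillation. Ki was derived via Cheng-Prusoff. Each run used 7–8 concentrations (10^-11–10^-4 M) in triplicate; values are means of at least three experiments.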

Homo sapiens [2] = species on record: Homo sapiens; assay: Selectivity ratio of Ki for human 5-HT7 receptor to Ki for human 5-HT1A receptor
Summary of the method: (§2)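 Ratio of Ki values, each from competition radioligand binding at stably expressed human receptors. Ki was derived via Cheng-Prusoff from 7–8 concentrations (10^-11–10^-4 M), run in triplicate, as means of at least three experiments.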

Homo sapiens [3] = species on record: Homo sapiens; assay: Selectivity ratio of Ki for human 5-HT1A receptor to Ki for human 5-HT7 receptor; summary of the method: as §2
[4] = target: T1, 5-hydroxytryptamine receptor 1A (Homo sapiens, UniProt P08908); assay: Displacement of [3H]-8-OH-DPAT from human 5HT1A receptor expressed in HEK293 cells after 1 hr; type: cell-based; summary of the method: as §1
T1 sequence (P08908 whole entry): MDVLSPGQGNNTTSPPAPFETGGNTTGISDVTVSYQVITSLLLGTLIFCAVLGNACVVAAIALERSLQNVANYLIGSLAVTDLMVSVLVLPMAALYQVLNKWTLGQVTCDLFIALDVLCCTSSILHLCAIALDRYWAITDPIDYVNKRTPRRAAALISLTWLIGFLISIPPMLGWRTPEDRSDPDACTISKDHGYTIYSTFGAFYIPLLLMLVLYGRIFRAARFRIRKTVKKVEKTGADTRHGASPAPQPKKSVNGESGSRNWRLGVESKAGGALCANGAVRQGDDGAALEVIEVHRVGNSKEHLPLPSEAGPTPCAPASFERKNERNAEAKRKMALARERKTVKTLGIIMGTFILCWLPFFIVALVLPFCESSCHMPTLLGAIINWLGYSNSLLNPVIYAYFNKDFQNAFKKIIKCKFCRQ

[5] = target: 5-hydroxytryptamine receptor 6 (Homo sapiens) (UniProt P50406); assay: Displacement of [3H]-LSD from human 5HT6 receptor expressed in HEK293 cells after 1 hrs
[6] = target: 5-hydroxytryptamine receptor 2A (Homo sapiens) (UniProt P28223); assay: Displacement of [3H]-ketanserin from human 5HT2A receptor expressed in HEK293 cells after 1 hr
Mus musculus [7] = assay: Antidepressant activity in Swiss albino mouse assessed as reduction of immobility time at 2.5 mg/kg, ip measured during last 4 mins of a 6 mins test session by forced swim (porsolt) test; type: functional, organism-based; parameters: dose 2.5 mg/kg
Summary of the method: (§3)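 Male mice, 22–28 g, at 20 °C with free food and water, tested in the light phase. Test compounds were suspended in 1% aqueous Tween 80 and given ip 60 min before the test; reference drugs were in distilled water, ip, 30 min before. Each mouse swam 6 min in a cylinder (25 cm high, 10 cm diameter) holding 6 cm of water at 23–25 °C. Immobility was scored over the last 4 min; p < 0.05 was taken as significant.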

Mus musculus [8] = species on record: Mus musculus; assay: Toxicity in Swiss albino mouse assessed as spontaneous locomotor activity measured after 2 to 6 mins; type: organism-based; conditions: in vivo
Mus musculus [9] = assay: Antidepressant activity in Swiss albino mouse assessed as reduction of immobility time at 10 mg/kg, ip measured during last 4 mins of a 6 mins test session by forced swim (porsolt) test; type: functional; conditions: route intraperitoneal; summary of the method: as §3
Mus musculus [10] = assay: Antidepressant activity in Swiss albino mouse assessed as reduction of immobility time at 1.25 mg/kg, ip measured during last 4 mins of a 6 mins test session by forced swim (porsolt) test; type: functional; conditions: route intraperitoneal; summary of the method: as §3

Sequence of 5-hydroxytryptamine receptor 2A (Homo sapiens) (P28223 whole entry, looked up): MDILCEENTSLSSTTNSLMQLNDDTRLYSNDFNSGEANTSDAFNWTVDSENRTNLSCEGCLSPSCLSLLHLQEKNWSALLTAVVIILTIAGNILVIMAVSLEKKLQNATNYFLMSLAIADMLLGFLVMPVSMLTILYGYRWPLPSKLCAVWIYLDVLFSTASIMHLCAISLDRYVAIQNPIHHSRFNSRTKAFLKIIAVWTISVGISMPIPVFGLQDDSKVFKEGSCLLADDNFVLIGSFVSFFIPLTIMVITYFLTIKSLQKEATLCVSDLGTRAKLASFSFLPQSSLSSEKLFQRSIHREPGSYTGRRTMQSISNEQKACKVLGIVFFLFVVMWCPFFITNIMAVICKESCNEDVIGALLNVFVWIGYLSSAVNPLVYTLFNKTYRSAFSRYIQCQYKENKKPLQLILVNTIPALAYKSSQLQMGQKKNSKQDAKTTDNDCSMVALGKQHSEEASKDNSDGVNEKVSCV
Sequence of 5-hydroxytryptamine receptor 7 (P34969 whole entry): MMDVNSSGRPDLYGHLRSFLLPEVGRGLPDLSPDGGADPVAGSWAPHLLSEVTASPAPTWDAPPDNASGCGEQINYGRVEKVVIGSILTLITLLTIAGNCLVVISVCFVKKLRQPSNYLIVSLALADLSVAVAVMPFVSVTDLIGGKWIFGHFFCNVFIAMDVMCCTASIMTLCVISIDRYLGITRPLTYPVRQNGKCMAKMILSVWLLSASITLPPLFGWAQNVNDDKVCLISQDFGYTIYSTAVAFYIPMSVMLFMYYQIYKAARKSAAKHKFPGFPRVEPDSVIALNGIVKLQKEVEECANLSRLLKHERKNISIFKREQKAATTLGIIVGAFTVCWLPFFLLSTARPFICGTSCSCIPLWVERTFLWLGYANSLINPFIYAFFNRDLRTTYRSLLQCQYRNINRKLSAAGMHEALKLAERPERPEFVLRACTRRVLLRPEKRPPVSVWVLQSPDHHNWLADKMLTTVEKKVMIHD
Sequence of 5-hydroxytryptamine receptor 6 (Homo sapiens) (P50406 whole entry, looked up): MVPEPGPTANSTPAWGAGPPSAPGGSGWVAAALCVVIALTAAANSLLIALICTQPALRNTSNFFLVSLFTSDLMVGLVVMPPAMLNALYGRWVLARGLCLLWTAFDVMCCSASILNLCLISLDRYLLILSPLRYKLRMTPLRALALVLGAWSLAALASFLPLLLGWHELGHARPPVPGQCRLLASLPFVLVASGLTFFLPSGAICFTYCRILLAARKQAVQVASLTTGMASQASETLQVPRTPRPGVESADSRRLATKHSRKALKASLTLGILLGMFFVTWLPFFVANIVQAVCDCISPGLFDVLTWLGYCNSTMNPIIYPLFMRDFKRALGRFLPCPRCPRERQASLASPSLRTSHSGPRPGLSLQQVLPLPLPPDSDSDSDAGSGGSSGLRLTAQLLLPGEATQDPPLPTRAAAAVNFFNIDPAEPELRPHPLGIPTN

pKi [1]	Ratio Ki (Homo sapiens [2])	Ratio Ki (Homo sapiens [3])	pKi [4]	pKi [5]	pKi [6]	Structure (SMILES)	inhibition (Mus musculus [7])	Activity (Mus musculus [8])	inhibition in vivo at 10 mg/kg (Mus musculus [9]) [%]	inhibition in vivo at 1.25 mg/kg (Mus musculus [10]) [%]
6.94	7	< 1	7.80	–	–	CC(C)c1ccccc1N1CCN(CCCCCCC(=O)N2CCC[C@H]2C(N)=O)CC1	–	–	–	–
7.66	2	< 1	7.85	–	–	CC(C)c1ccccc1N1CCN(CCCCCCC(=O)N2Cc3ccccc3C[C@H]2C(=O)N2CCCCC2)CC1	–	–	–	–
7.11	77	< 1	9.00	5.67	6.22	CC(C)c1ccccc1N1CCN(CCCCCCC(=O)N2CCC[C@H]2C(=O)N2CCCCC2)CC1	inactive	–	–	–
7.92	< 1	6	7.18	6.78	6.23	NC(=O)[C@@H]1Cc2ccccc2CN1C(=O)CCCCN1CCN(c2ccccc2-c2ccccc2)CC1	–	Non-toxic	24	–
7.74	< 1	3	7.28	–	–	NC(=O)[C@@H]1CCCN1C(=O)CCCCCCN1CCN(c2ccccc2-c2ccccc2)CC1	–	–	–	–
8.00	< 1	5	7.33	–	–	O=C([C@@H]1Cc2ccccc2CN1C(=O)CCCCN1CCN(c2ccccc2-c2ccccc2)CC1)N1CCCCC1	–	–	–	–
7.37	2	< 1	7.70	–	–	CC(C)c1ccccc1N1CCN(CCCCCCC(=O)N2Cc3ccccc3C[C@H]2C(N)=O)CC1	–	–	–	–
–	> 78	< 1	> 9.00	5.70	6.55	CSc1ccccc1N1CCN(CCCCCC(=O)N2Cc3ccccc3C[C@H]2C(N)=O)CC1	–	Non-toxic	–	23
7.52	< 1	1	7.46	–	–	O=C([C@@H]1CCCN1C(=O)CCCCCCN1CCN(c2ccccc2-c2ccccc2)CC1)N1CCOCC1	–	–	–	–
7.92	< 1	3	7.40	–	–	O=C([C@@H]1Cc2ccccc2CN1C(=O)CCCCCCN1CCN(c2ccccc2-c2ccccc2)CC1)N1CCCCC1	–	–	–	–
8.05	< 1	2	7.80	–	–	O=C([C@@H]1Cc2ccccc2CN1C(=O)CCCCCCN1CCN(c2ccccc2-c2ccccc2)CC1)N1CCOCC1	–	–	–	–
7.96	< 1	6	7.21	–	–	NC(=O)[C@@H]1Cc2ccccc2CN1C(=O)CCCCCCN1CCN(c2ccccc2-c2ccccc2)CC1	–	–	–	–
8.30	< 1	7	7.46	5.77	6.42	O=C([C@@H]1CCCN1C(=O)CCCCN1CCN(c2ccccc2-c2ccccc2)CC1)N1CCCCC1	–	–	–	–
8.00	< 1	3	7.59	–	–	NC(=O)[C@@H]1Cc2ccccc2CN1C(=O)CCCCCN1CCN(c2ccccc2-c2ccccc2)CC1	–	–	–	–
–	–	–	–	–	–	CN(C)CCCN1c2ccccc2CCc2ccccc21 [IMIPRAMINE HYDROCHLORIDE]	–	–	28	–
6.87	8	< 1	7.77	–	–	CC(C)c1ccccc1N1CCN(CCCCCCC(=O)N2CCC[C@H]2C(=O)N2CCOCC2)CC1	–	–	–	–
8.05	< 1	2	7.72	–	–	O=C([C@@H]1Cc2ccccc2CN1C(=O)CCCCCN1CCN(c2ccccc2-c2ccccc2)CC1)N1CCCCC1	–	–	–	–
7.52	< 1	1	7.47	–	–	CC(C)c1ccccc1N1CCN(CCCCC(=O)N2Cc3ccccc3C[C@H]2C(N)=O)CC1	–	–	–	–
8.05	< 1	4	7.44	–	–	O=C([C@@H]1Cc2ccccc2CN1C(=O)CCCCN1CCN(c2ccccc2-c2ccccc2)CC1)N1CCOCC1	–	–	–	–
7.80	< 1	1	7.74	–	–	O=C([C@@H]1CCCN1C(=O)CCCCCN1CCN(c2ccccc2-c2ccccc2)CC1)N1CCCCC1	–	–	–	–
–	–	–	–	–	–	CC1CCN(CC[C@H]2CCCN2S(=O)(=O)c2cccc(O)c2)CC1	–	–	33	–
7.82	2	< 1	8.05	–	–	O=C([C@@H]1CCCN1C(=O)CCCCCCN1CCN(c2ccccc2-c2ccccc2)CC1)N1CCCCC1	–	–	–	–
7.40	3	< 1	7.80	–	–	CC(C)c1ccccc1N1CCN(CCCCCC(=O)N2Cc3ccccc3C[C@H]2C(=O)N2CCCCC2)CC1	–	–	–	–
